The results in this text go back to ChEMBL document CHEMBL1135836, “Cyclodextrin-derived host molecules as reversal agents for the neuromuscular blocker rocuronium bromide: synthesis and structure-activity relationships” (J Med Chem, 2002).

Common to all, as to type: functional
For assay [1], the system named is Felis catus. The experiment in a line: % of maximum change of decrease in HR by vagal stimulation in anesthetized cat at 1.0umol/kg, by bolus injection.
Assay [2] concerns Felis catus. In words: % of maximum change of decrease in HR by vagal stimulation in anesthetized cat at 0.4umol/kg, by bolus injection.
Assay [3] has as its system Felis catus. The experiment in a line: Percentage of maximum change in blood pressure in anesthetized cat dosed at 1.8 umol/kg (by bolus injection). The method in brief: (§1)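 Anaesthetized cats, left for 1 h after surgery to stabilize. Tibialis anterior twitch was evoked via the sciatic nerve with supramaximal 0.25 ms pulses at 0.1 Hz. Rocuronium in phosphate buffer (pH 4) was infused continuously (10.24 ± 1.31 nmol kg-1 min-1). Increasing doses of agent in saline were then given as iv boluses while mean arterial blood pressure and heart rate were recorded; means of three independent experiments.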

For assay [4], the system named is Felis catus. The experiment in a line: % of maximum change of increase in contraction of nictitating membrane in anesthetized cat at 1.2umol/kg, by bolus injection.
For assay [5], the system named is Felis catus. The experiment in a line: % of maximum change of increase in contraction of nictitating membrane in anesthetized cat at 0.4umol/kg, by bolus injection.
The subject of assay [6] is Felis catus. In words: Percentage of maximum change in blood pressure in anesthetized cat dosed at 1.2 umol/kg (by bolus injection). The method in brief: as §1
The subject of assay [7] is Felis catus. In words: % of maximum change of increase in contraction of nictitating membrane in anesthetized cat at 0.8umol/kg, by bolus injection.
Assay [8] concerns Felis catus. In words: Percentage of maximum change of heart rate in anesthetized cat at 1.4umol/kg, by bolus injection. The method in brief: as §1
The test system of assay [9] is Felis catus. The experiment in a line: Percentage of maximum change in blood pressure in anesthetized cat dosed at 0.6 umol/kg (by bolus injection). The method in brief: as §1
Assay [10] has as its system Felis catus. The experiment in a line: Percentage of maximum change in blood pressure in anesthetized cat dosed at 0.2 umol/kg (by bolus injection). A digest of the protocol:
as §1

The test system of assay [11] is Felis catus. The experiment in a line: % of maximum change of decrease in HR by vagal stimulation in anesthetized cat at 0.2umol/kg, by bolus injection.
The species entered for assay [12] is Mus musculus. In words: In vitro reversal activity versus ~90% block by rocuronium in isolated mouse hemidiaphragm, expressed as % of maximum reversal at 3.6 uM conc.
For assay [13], the system named is Felis catus. The experiment in a line: Percentage of maximum change of heart rate in anesthetized cat at 1.6umol/kg, by bolus injection. A digest of the protocol: as §1
The subject of assay [14] is Felis catus. In words: Percentage of maximum change of heart rate in anesthetized cat at 0.4umol/kg, by bolus injection. The method in brief:
as §1

Assay [15] concerns Felis catus. In words: Percentage of maximum change in blood pressure in anesthetized cat dosed at 1.0 umol/kg (by bolus injection). The method in brief:
as §1

Assay [16] deals with Cavia porcellus. The experiment in a line: In vivo reversal activity versus ~90% block by rocuronium in guinea pig, expressed as % of maximum reversal at 0.3 umol/kg conc. A digest of the protocol: (§2)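 Male Dunkin-Hartley guinea pigs (600-900 g), anaesthetized ip with pentobarbitone 10 mg/kg plus urethane 1000 mg/kg, tracheotomized and ventilated. Continuous iv rocuronium infusion (~10 nmol kg-1 min-1) was raised to a steady 85-90% block. Increasing iv doses of agent were given cumulatively. ED50 = 50% recovery versus preblock twitch, by regression. Mean ± SEM of at least two experiments, or one.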

The subject of assay [17] is Felis catus. The experiment in a line: Percentage of maximum change of heart rate in anesthetized cat at 0.6umol/kg, by bolus injection. A digest of the protocol: as §1
Assay [18] concerns Cavia porcellus. In words: In vivo reversal activity versus ~90% block by rocuronium in guinea pig. A digest of the protocol:
as §2

The test system of assay [19] is Felis catus. In words: % of maximum change of increase in contraction of nictitating membrane in anesthetized cat at 1.0umol/kg, by bolus injection.
For assay [20], the system named is Felis catus. The experiment in a line: % of maximum change of decrease in HR by vagal stimulation in anesthetized cat at 1.4umol/kg, by bolus injection.
For assay [21], the system named is Felis catus. In words: Percentage of maximum change of heart rate in anesthetized cat at 1.0umol/kg, by bolus injection. A digest of the protocol: as §1
Assay [22] has as its system Felis catus. In words: % of maximum change of decrease in HR by vagal stimulation in anesthetized cat at 0.6umol/kg, by bolus injection.
Assay [23] concerns Felis catus. The experiment in a line: Percentage of maximum change of heart rate in anesthetized cat at 0.2umol/kg, by bolus injection. A digest of the protocol:
as §1

The subject of assay [24] is Felis catus. The experiment in a line: % of maximum change of decrease in HR by vagal stimulation in anesthetized cat at 0.8umol/kg, by bolus injection.
The subject of assay [25] is Felis catus. The experiment in a line: Percentage of maximum change in blood pressure in anesthetized cat dosed at 0.4 umol/kg (by bolus injection). A digest of the protocol:
as §1

In assay [26] the test system is Felis catus. The experiment in a line: % of maximum change of decrease in HR by vagal stimulation in anesthetized cat at 1.6umol/kg, by bolus injection.
In assay [27] the test system is Felis catus. The experiment in a line: Percentage of maximum change in blood pressure in anesthetized cat dosed at 1.6 umol/kg (by bolus injection). The method in brief: as §1
Assay [28] deals with Felis catus. The experiment in a line: % of maximum change of increase in contraction of nictitating membrane in anesthetized cat at 0.6umol/kg, by bolus injection.
The subject of assay [29] is Felis catus. In words: Percentage of maximum change of heart rate in anesthetized cat at 0.8umol/kg, by bolus injection. The method in brief: as §1
Assay [30] deals with Felis catus. In words: % of maximum change of increase in contraction of nictitating membrane in anesthetized cat at 1.8umol/kg, by bolus injection.
Assay [31] has as its system Felis catus. The experiment in a line: % of maximum change of decrease in HR by vagal stimulation in anesthetized cat at 1.2umol/kg, by bolus injection.
The subject of assay [32] is Felis catus. The experiment in a line: % of maximum change of increase in contraction of nictitating membrane in anesthetized cat at 0.2umol/kg, by bolus injection.
In assay [33] the test system is Felis catus. The experiment in a line: Percentage of maximum change of heart rate in anesthetized cat at 1.2umol/kg, by bolus injection. A digest of the protocol:
as §1

Assay [34] deals with Felis catus. In words: % of maximum change of increase in contraction of nictitating membrane in anesthetized cat at 1.4umol/kg, by bolus injection.
The subject of assay [35] is Felis catus. In words: Percentage of maximum change in blood pressure in anesthetized cat dosed at 1.4 umol/kg (by bolus injection). The method in brief: as §1
Assay [36] is filed under the species Mus musculus. The experiment in a line: In vitro reversal activity versus ~90% block by rocuronium in isolated mouse hemidiaphragm, expressed as effective conc.
Assay [37] relates to Felis catus. The experiment in a line: % of maximum change of decrease in HR by vagal stimulation in anesthetized cat at 1.8umol/kg, by bolus injection.
Assay [38] concerns Felis catus. The experiment in a line: Percentage of maximum change of heart rate in anesthetized cat at 1.8umol/kg, by bolus injection. The method in brief: as §1
Assay [39] concerns Felis catus. In words: Percentage of maximum change in blood pressure in anesthetized cat dosed at 0.8 umol/kg (by bolus injection). A digest of the protocol: as §1
Assay [40] has as its system Felis catus. The experiment in a line: % of maximum change of increase in contraction of nictitating membrane in anesthetized cat at 1.6umol/kg, by bolus injection.
The species entered for assay [41] is Mus musculus. In words: In vitro reversal activity versus ~90% block by rocuronium in isolated mouse hemidiaphragm, expressed as % of maximum reversal at 14.4 uM conc.
Assay [42] concerns Cavia porcellus. In words: In vivo reversal activity versus ~90% block by rocuronium in guinea pig, expressed as % of maximum reversal at 7.3 umol/kg conc. The method in brief:
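Male Dunkin-Hartley guinea pigs (600-900 g) anaesthetized ip with pentobarbitone 10 mg/kg plus urethane 1000 mg/kg, tracheotomized and artificially ventilated. Continuous iv rocuronium bromide infusion (~10 nmol kg-1 min-1) raised until steady-state twitch block of 85-90%. Increasing single iv doses of reversal agent given by a separate catheter. Max reversal is peak twitch recovery versus preblock height at highest dose tested; means ± SEM, n ≥ 2 or single experiment.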

Regarding `O=C([O-])CCSCC1O[C@@H]2O[C@@H]3C(CSCCC(=O)[O-])O[C@H](O[C@@H]4C(CSCCC(=O)[O-])O[C@H](O[C@@H]5C(CSCCC(=O)[O-])O[C@H](O[C@@H]6C(CSCCC(=O)[O-])O[C@H](O[C@@H]7C(CSCCC(=O)[O-])O[C@H](O[C@@H]8C(CSCCC(=O)[O-])O[C@H](O[C@@H]9C(CSCCC(=O)[O-])O[C@H](O[C@H]1C(O)C2O)C(O)C9O)C(O)C8O)C(O)C7O)C(O)C6O)C(O)C5O)C(O)C4O)C(O)C3O.[Na+].[Na+].[Na+].[Na+].[Na+].[Na+].[Na+].[Na+]` (some centres undefined), the Decrease in the assay with Felis catus [1] is reported as 0%; in the assay on Felis catus [2], -6.7%; with Felis catus [11], -2.9%; with Felis catus [20], 0.7%; in the assay with Felis catus [22] it was -6.7%; in the assay with Felis catus [24] it was 2.2%. Also, the Decrease with Felis catus [26] came to 0%; with Felis catus [31], 0%; with Felis catus [37], 11%. The BP with Felis catus [3] is -5 mmHg; with Felis catus [6] it was -3.3 mmHg; in the assay with Felis catus [9], 3.5 mmHg; in the assay with Felis catus [10] it was -7.3 mmHg; in the assay with Felis catus [15] it was -3.2 mmHg; in the assay on Felis catus [25], -6.5 mmHg. Also, the values for the BP in the assay on Felis catus [27], in the assay with Felis catus [35] and in the assay with Felis catus [39] were -5 mmHg, -3.3 mmHg and -3.3 mmHg, respectively. In addition, the Max change in the assay on Felis catus [4] was determined as 3.7%; in the assay with Felis catus [5], 0%; in the assay on Felis catus [7], 3.7%; in the assay with Felis catus [19], 8.7%; in the assay on Felis catus [28], 0%; with Felis catus [30], 12.5%. Besides, the Max change in the assay on Felis catus [32] is 0%; in the assay on Felis catus [34], 3.7%; in the assay on Felis catus [40] it was 3.7%. For the same compound, the HR in the assay with Felis catus [8] is -3.7 beats min-1; with Felis catus [13] it was -6.9 beats min-1; in the assay with Felis catus [14], -5.5 beats min-1; with Felis catus [17], -7.5 beats min-1; with Felis catus [21] it was -3.4 beats min-1; in the assay on Felis catus [23], -4.1%. For the same compound, the HR was -6.3 beats min-1 with Felis catus [29], -4 beats min-1 in the assay on Felis catus [33] and -14.3 beats min-1 with Felis catus [38]. Moreover, the Max reversal is given as 95.1% in the assay filed under Mus musculus [12] and 92.5% in the assay with Cavia porcellus [16]. Besides, the ED50 in the assay with Cavia porcellus [18] came out at 0.03 µmol/kg. In addition, in the assay listed under Mus musculus [36], the EC50 stood at 1.2 µM.

Turning to `CNC(=O)CSCC1O[C@@H]2O[C@@H]3C(CSCC(=O)NC)O[C@H](O[C@@H]4C(CSCC(=O)NC)O[C@H](O[C@@H]5C(CSCC(=O)NC)O[C@H](O[C@@H]6C(CSCC(=O)NC)O[C@H](O[C@@H]7C(CSCC(=O)NC)O[C@H](O[C@@H]8C(CSCC(=O)NC)O[C@H](O[C@@H]9C(CSCC(=O)NC)O[C@H](O[C@H]1C(O)C2O)C(O)C9O)C(O)C8O)C(O)C7O)C(O)C6O)C(O)C5O)C(O)C4O)C(O)C3O` (some centres undefined), the Max reversal is 79.6% in the assay filed under Mus musculus [41] and 102.2% with Cavia porcellus [42]. Also, the ED50 with Cavia porcellus [18] is 1.54 µmol/kg. For the same compound, the EC50 in the assay listed under Mus musculus [36] worked out at 6.4 µM.

As a reminder, the ED50 is the dose at which the effect has come halfway, by size or by number of responders. As usually defined, the EC50 is the concentration needed to bring the measured effect to its halfway point.
